Consider 13 molecules from ChEMBL document CHEMBL4177645, “Exploration of multi-target potential of chromen-4-one based compounds in Alzheimer's disease: Design, synthesis and biological evaluations” (Bioorg Med Chem, 2017).

A short description of test [1]: Anti-glycosylation activity using BSA assessed as inhibition of AGE formation measured after 30 hrs by fluorescence spectrophotometric method. Format: functional. Summed up: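 Glucose-mediated glycation of protein with fluorescent AGE read-out at 370 nm excitation / 440 nm emission. Test compounds dissolved in DMSO at different concentrations. Aminoguanidine positive control. Run in triplicate.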

The next test has as its target T1, Acetylcholinesterase (Rattus norvegicus, UniProt P37136).
T1 sequence (P37136 whole entry): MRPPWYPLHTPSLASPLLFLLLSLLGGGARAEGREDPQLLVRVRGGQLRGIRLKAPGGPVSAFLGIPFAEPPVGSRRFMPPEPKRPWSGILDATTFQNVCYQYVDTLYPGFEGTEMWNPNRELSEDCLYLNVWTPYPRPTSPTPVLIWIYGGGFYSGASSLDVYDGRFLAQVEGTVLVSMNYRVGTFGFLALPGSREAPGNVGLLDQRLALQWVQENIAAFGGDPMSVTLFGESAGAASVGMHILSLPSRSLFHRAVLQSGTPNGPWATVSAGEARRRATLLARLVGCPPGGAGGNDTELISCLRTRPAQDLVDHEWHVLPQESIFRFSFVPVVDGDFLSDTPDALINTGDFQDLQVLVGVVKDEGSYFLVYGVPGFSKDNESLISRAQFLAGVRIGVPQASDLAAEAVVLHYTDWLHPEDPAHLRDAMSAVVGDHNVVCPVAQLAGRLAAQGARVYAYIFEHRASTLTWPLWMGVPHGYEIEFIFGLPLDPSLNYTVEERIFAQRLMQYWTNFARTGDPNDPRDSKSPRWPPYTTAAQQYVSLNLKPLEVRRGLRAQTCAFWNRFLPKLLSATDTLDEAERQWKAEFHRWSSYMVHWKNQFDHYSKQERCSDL
In words: Inhibition of rat brain AChE using acetylthiocholine iodide as substrate by spectroscopic method.

Test [2] deals with T2, Acetylcholinesterase (Rattus norvegicus) (UniProt P37136).
T2 sequence (whole entry): T1 sequence (P37136 whole entry)
Description: Mixed type inhibition of rat brain AChE at 0.01 to 0.1 uM using increasing concentration acetylthiocholine iodide as substrate by Lineweaver-Burk plot analysis.

The subject of test [3] is Mus musculus. In words: Antialzheimer activity in Swiss albino mouse brain assessed as reversal of scopolamine-induced […] assessed per mg protein at 5 mg/kg, ip (reference value: 1.25 +/- 0.04 nM/min/mg) by spectrophotometric analysis. The format is functional.
Test [4] has as its system Mus musculus. In words: Reversal of scopolamine-induced memory impairment in Swiss albino mouse assessed as attenuation of scopolamine-induced decreased time spent in target quadrant at 2 to 10 mg/kg, ip administered 30 mins prior to scopolamine challenge measured on day 5 by Morris water maze test.
In test [5] the test system is Mus musculus. Description: Antialzheimer activity in Swiss albino mouse brain assessed as reversal of scopolamine-induced reduction in GSH levels at 10 mg/kg, ip (reference value: 21.3 +/- 0.81). The format is functional. Summed up:
(§1)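 Swiss albino mice of either sex (20–25 g), five per group, given scopolamine 0.5 mg/kg with test agent i.p. 30 min before scopolamine. After the water maze protocol, cortex and hippocampus were homogenized in ice-cold phosphate buffer pH 7.4 and spun 14,500 rpm, 15 min, 4 °C. Supernatant used for TBARS (Ohkawa) or reduced GSH (Beutler). Mean ± SD.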

In test [6] the test system is Mus musculus. In words: Reversal of scopolamine-induced memory impairment in Swiss albino mouse assessed as attenuation of scopolamine-induced […] time at 2 to 10 mg/kg, ip administered 30 mins prior to scopolamine challenge measured on day 4 by Morris water maze test. The format is functional, organism-based. Summed up: (§2)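 Swiss albino mice of either sex (20–25 g), five per group. Scopolamine 0.5 mg/kg; agent (2, 5, 10 mg/kg, i.p.) given 30 min before scopolamine ahead of each of the first four trials. Morris water maze: escape latency on days 1–4, time in target quadrant on day 5. Vehicle 10% DMSO. Mean ± SD, two-way ANOVA with Tukey test.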

Test [7] relates to Mus musculus. In words: Antialzheimer activity in Swiss albino mouse brain assessed as reversal of scopolamine-induced […] level at 10 mg/kg, ip (reference value: 26.51 +/- 0.79 nM/mg). The format is functional. Summed up:
as §1

The test system of test [8] is Mus musculus. In words: Antialzheimer activity in Swiss albino mouse brain assessed as reversal of scopolamine-induced […] level at 5 mg/kg, ip (reference value: 26.51 +/- 0.79 nM/mg). The format is functional. Summed up:
as §1

For test [9], the target named is T2, Acetylcholinesterase (Rattus norvegicus). In words: Potency index, ratio of donepezil IC50 to compound IC50 for inhibition of rat brain AChE.
The subject of test [10] is Mus musculus. Description: Antialzheimer activity in Swiss albino mouse brain assessed as reversal of scopolamine-induced […] assessed per mg protein at 10 mg/kg, ip (reference value: 1.25 +/- 0.04 nM/min/mg) by spectrophotometric analysis. Format: functional.
Test [11] deals with Mus musculus. Description: Antialzheimer activity in Swiss albino mouse brain assessed as reversal of scopolamine-induced reduction in GSH levels at 5 mg/kg, ip (reference value: 21.3 +/- 0.81). The format is functional. Summed up:
as §1

Test [12] has as its system Mus musculus. In words: Reversal of scopolamine-induced memory impairment in Swiss albino mouse assessed as attenuation of scopolamine-induced amnesia at 2 mg/kg, ip administered 30 mins prior to scopolamine challenge measured on day 4 by Morris water maze test. The format is functional, organism-based. Summed up:
as §2

Structures are written as SMILES. Active and inactive are the calls of the source. The rule behind the calls is not given here.

As for `COc1ccc(-c2cc(=O)c3ccc(OCCCCN4CCC(C)CC4)cc3o2)cc1`, the IC50 in test [1] stood at 48.2 µM; against Acetylcholinesterase it was 0.0135 µM.

For `COc1ccc(-c2cc(=O)c3ccc(O)cc3o2)cc1OC`, the results for the IC50 (in [1]; against Acetylcholinesterase) were 47.4 µM and 0.0373 µM, respectively.

Consider `COc1cc(-c2cc(=O)c3ccc(OCCN4CCC(C)CC4)cc3o2)cc(OC)c1OC`, for which the IC50 in [1] amounted to 37.1 µM; against Acetylcholinesterase, 0.00587 µM. In addition, the inhibition entry in [2] was “Active”. Besides, the Activity in the test with Mus musculus [3] was found to be 0.97 nmol/min/mg; in the test on Mus musculus [5] it was 36.8 nM/mg; in the test on Mus musculus [7], 17.6 nM/mg; in the test on Mus musculus [8], 20.14 nM/mg; in the test with Mus musculus [10], 0.85 nmol/min/mg; in the test with Mus musculus [11], 31.7 nM/mg. Further, the outcome with Mus musculus [4] and with Mus musculus [6] was Active. In test [9], the Ratio IC50 turned out to be 2.

With `COc1cc(-c2cc(=O)c3ccc(O)cc3o2)cc(OC)c1OC`, the concentration for half-maximal inhibition (IC50) in test [1] stood at 51.4 µM; against Acetylcholinesterase, 0.0442 µM.

With `N=C(N)NN` [PIMAGEDINE], the IC50 in [1] was 40.1 µM.

In the case of `COc1ccc(-c2cc(=O)c3ccc(OCCCCCN4CCC(C)CC4)cc3o2)cc1`, the results for the IC50 (in test [1]; on Acetylcholinesterase) were 55.1 µM and 0.0156 µM, respectively.

Turning to `COc1ccc(-c2cc(=O)c3ccc(OCCCN4CCC(C)CC4)cc3o2)cc1OC`, the IC50 in [1] stood at 47.7 µM; at Acetylcholinesterase, 0.00648 µM.

In the case of `COc1cc2c(cc1OC)C(=O)C(CC1CCN(Cc3ccccc3)CC1)C2` (centres undefined), the result in the test with Mus musculus [12] was Active.

`COc1ccc(-c2cc(=O)c3ccc(OCCCCCCN4CCC(C)CC4)cc3o2)cc1`: the IC50 in [1] worked out at 57.2 µM; against Acetylcholinesterase it was 0.0481 µM.

Regarding `COc1ccc(-c2cc(=O)c3ccc(OCCN4CCC(C)CC4)cc3o2)cc1OC`, the IC50 turned out to be 42.1 µM in test [1] and 0.00677 µM on Acetylcholinesterase.

Regarding `COc1ccc(-c2cc(=O)c3ccc(O)cc3o2)cc1`, the concentration for half-maximal inhibition (IC50) in test [1] was 42 µM; on Acetylcholinesterase it was 0.035 µM.

Regarding `COc1ccc(-c2cc(=O)c3ccc(OCCCN4CCC(C)CC4)cc3o2)cc1`, the half-maximal inhibitory concentration (IC50) amounted to 42.6 µM in [1] and 0.0077 µM against Acetylcholinesterase.

Turning to `COc1cc(-c2cc(=O)c3ccc(OCCCN4CCC(C)CC4)cc3o2)cc(OC)c1OC`, the IC50 in [1] came to 41.8 µM; against Acetylcholinesterase, 0.00612 µM.

One may read the IC50 as the point on the concentration scale where inhibition reaches its midpoint.
